Reference: ChEMBL document CHEMBL3259597 (J Med Chem, 2014)

What was measured:
[1] = Lipophilicity, log D of the compound by octanol/buffer shake flask method; format: physicochemical
[2] = AUC in Sprague-Dawley rat at 30 mg/kg, po; format: ADME, organism-based; design: dose 30 mg/kg, route oral; conditions: plasma
Procedure, shortened: (§1)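 Male Sprague-Dawley rats, about 11 weeks old (300−400 g), singly housed with chow and water ad libitum. […] Urine was collected overnight predose and at 0−2, 2−4 and 4−7 h postdose for Na+ and K+, normalised to creatinine. Plasma drug was measured by LC-MS.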

[3] = AUC in rat at 1 mg/kg, iv; format: ADME, organism-based; design: dose 1 mg/kg, route intravenous; conditions: plasma
Procedure, shortened: (§2)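 Rat pharmacokinetics after a single IV dose of 1 mg/kg and an oral dose of 5 mg/kg. Reported parameters are AUC, t1/2, clearance, Vss and oral bioavailability.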

[4] = AUC in Sprague-Dawley rat at 3 mg/kg, po; format: ADME, organism-based; design: dose 3 mg/kg, route oral; conditions: plasma; procedure, shortened: as §1
[5] = Volume of distribution at steady state in rat at 1 mg/kg, iv; format: ADME, organism-based; design: dose 1 mg/kg, route intravenous; conditions: in vivo, read-out: Vdss; procedure, shortened: as §2
[6] = AUC in Sprague-Dawley rat at 10 mg/kg, po; format: ADME, organism-based; design: dose 10 mg/kg, route oral; conditions: plasma; procedure, shortened: as §1
[7] = Oral bioavailability in rat at 5 mg/kg; format: ADME, organism-based; conditions: in vivo; procedure, shortened: as §2
[8] = Intrinsic clearance in human liver microsomes; format: ADME; conditions: read-out: CLH
[9] = AUC in rat at 5 mg/kg, po; format: ADME, organism-based; design: dose 5 mg/kg, route oral; conditions: plasma; procedure, shortened: as §2
[10] = Half life in rat at 1 mg/kg, iv; format: ADME, organism-based; design: dose 1 mg/kg, route intravenous; conditions: in vivo; procedure, shortened: as §2
[11] = Clearance in rat at 1 mg/kg, iv; format: ADME, organism-based; design: dose 1 mg/kg, route intravenous; conditions: in vivo; procedure, shortened: as §2

| Structure (SMILES) | logD [1] | other results |
| --- | --- | --- |
| COc1cc(C2=NN(c3ccc(C#N)c(Cl)c3)[C@@H](C3CCCC3)C2)ccc1C(=O)O | 2.1 | – |
| CCOc1cc(C2=NN(c3ccc(C#N)c(Cl)c3)[C@@H](C3CCCC3)C2)ccc1C(=O)O | 2.6 | – |
| COc1cc(C2=NN(c3ccc(C#N)c(C)c3)[C@@H](C3CCCC3)C2)ccc1C(=O)O | 2.2 | – |
| CCOc1cc(C2=NN(c3ccc(C#N)c(C)c3)[C@@H](C3CCCC3)C2)ccc1C(=O)O | 2.7 | – |
| COc1nc(C2=NN(c3ccc(C#N)c(C)c3)[C@@H](C3CCCC3)C2)ccc1C(=O)O | 2.2 | AUC [2]: 33600 ng·h/mL; AUC [3]: 494 ng·h/mL; AUC [4]: 1170 ng·h/mL; Vd [5]: 3.1 L/kg; AUC [6]: 9240 ng·h/mL; bioavailability [7]: 54%; microsomal CLint [8]: < 14 µL/min/mg; AUC [9]: 1320 ng·h/mL; half-life [10]: 2.3 h; clearance [11]: 33 mL/min/kg |
| COc1nc(C2=NN(c3ccc(C#N)c(C)c3)[C@H](C3CCCC3)C2)ccc1C(=O)O | 2.2 | – |
| Cc1nc(N2N=C(c3ccc(C(=O)O)cc3)C[C@@H]2C2CCCC2)ccc1C#N | 2.6 | – |
| CCOc1nc(C2=NN(c3ccc(C#N)c(C)c3)[C@@H](C3CCCC3)C2)ccc1C(=O)O | 3 | – |
| COc1nc(C2=NN(c3ccc(C#N)c(Cl)c3)[C@@H](C3CCCC3)C2)ccc1C(=O)O | 2.3 | – |
| COc1nc(C2=NN(c3ccc(C#N)c(C)n3)[C@@H](C(C)C)C2)ccc1C(=O)O | 1.6 | – |
| CNC(=O)c1ccc(C2=NN(c3ccc(C#N)c(C)c3)[C@@H](C3CCCC3)C2)nc1OC | 4.4 | – |
| COc1nc(C2=NN(c3ccc(C#N)c(C)c3)[C@@H](C3CCCC3)C2)ccc1C(=O)Nc1nnn[nH]1 | 3.2 | – |
| N#Cc1ccc(N2N=C3c4ccc(C(=O)O)cc4CC[C@@H]3[C@@H]2C2CCCC2)cc1Cl [PF-03882845] | 3.5 | – |

Now from value to compound, other results behind:

| logD [1] | Structure (SMILES) | other results |
| --- | --- | --- |
| 2 | COc1nc(C2=NN(c3ccc(C#N)c(C)n3)[C@@H](C3CCCC3)C2)ccc1C(=O)O | – |
| 1.7 | COc1cc(C2=NN(c3ccc(C#N)c(C)n3)[C@@H](C3CCCC3)C2)ccc1C(=O)O | – |
| 3.8 | COc1nc(C2=NN(c3ccc(C#N)c(C)c3)[C@@H](C3CCCC3)C2)ccc1C(N)=O | – |
| 3.5 | COc1nc(C2=NN(c3ccc(C#N)c(C)c3)[C@@H](C3CCCC3)C2)ccc1C(=O)N(C)C | – |
| 3.4 | COc1nc(C2=NN(c3ccc(C#N)c(C)n3)[C@@H](C3CCCC3)C2)ccc1C(N)=O | – |
| 3.2 | CNC(=O)c1ccc(C2=NN(c3ccc(C#N)c(C)n3)[C@@H](C3CCCC3)C2)nc1OC | – |
| 4.1 | COc1nc(C2=NN(c3ccc(C#N)c(C)n3)[C@@H](C3CCCC3)C2)ccc1C(=O)N(C)C | – |
| 2.3 | COc1nc(C2=NN(c3ccc(C#N)c(C)c3)[C@@H](C3CCCC3)C2)ccc1C(=O)NS(C)(=O)=O | microsomal CLint [8]: 175 µL/min/mg |
| 1.9 | COc1nc(C2=NN(c3ccc(C#N)c(C)n3)[C@@H](C3CCCC3)C2)ccc1C(=O)NS(C)(=O)=O | – |
